# Calls of active or inactive are those of the source.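 Rule for the calls, unless noted: active = viability at or below 30% in both replicate assays; inconclusive = viability at or below 30% in just one of the two assays; inactive = the rest.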
# Key:
# [1] = SK-BR-3 cell growth inhibitors, pilot screen, 24 h, human (AID 572;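 active = viability at or below 10% of carrier control in both of two separate runs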;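 note: compound exposure lasted between 18 and 24 h rather than exactly 24 h; 100% = carrier-treated control wells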); conditions: SK-BR-3 viability, CellTiter-Glo luminescence, at 10 µM, stronger effect = lower value
# [2] = HUVEC growth inhibition – cell-based, human, primary screen (AID 575); conditions: HUVEC proliferation, CellTiter-Glo luminescence, 72 h; at 10 µM; stronger effect = lower value;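 note: 100% = median of untreated cell wells with 0.1% DMSO on each plate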
# How it was run: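 Assay system: Primary human umbilical vein endothelial cells | Quantity: 1250 cells per well | Medium: Supplemented EBM, 2% fetal bovine serum | Detection: CellTiter-Glo luminescence measuring cellular ATP | Read-out: % viability vs DMSO wells | Plate: Collagen-coated 384-well format | Times: 72 h exposure, 37 °C, 5% CO2, 30 min RT equilibration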
# [3] = growth inhibitors of H69AR lung tumor, primary screen, human, duplicate replicates (AID 580;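 active = viability at or under a set limit in both replicates, limit being median viability minus 3 SD, cut at about 48% in these data, passing the limit was not always enough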;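 note: 100% = mean luminescence of untreated wells and 0% = no signal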); conditions: H69AR lung tumor cells viability, ATP luminescence, 72 h; at 10 µM; stronger effect = lower value
# [4] = reversal of MRP1-mediated doxorubicin resistance, pilot screen, H69AR cells, doxorubicin co-treatment (AID 601;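 active = viability loss from added drug above about 55%, and viability with drug at most 40%, in both replicates, limit read from the data, passing the limit was not always enough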); conditions: CellTiter-Glo, 72 h, at 10 µM; for differential viability (reversal): stronger effect = higher value
# [5] = 384-well plate pilot, post-Golgi transport modulator project, inhibition of yeast transport mutant growth (AID 636; in the data active = inhibition above about 31%); conditions: absorbance 615 nm, about 18 h, stronger effect = higher value
# [6] = growth suppression of yeast trafficking mutant, preliminary HTS, modulators of trafficking downstream of Golgi apparatus project, 1536-format plate, OD 615 nm (AID 637; in the data active = inhibition above about 30%); conditions: yeast transport mutant growth, absorbance 615 nm, 18 h; stronger effect = higher value
# [7] = H69AR cells + 2 uM doxorubicin, measured here: viability with 2 uM doxorubicin, stronger effect = lower value
# [8] = H69AR cells, compound alone cytotoxicity
Structure (SMILES),viability [1],viability [2],viability [3],differential viability (reversal) ([4]; H69AR cells + 2 uM doxorubicin),"viability [4, 7]","viability [4, 8]",inhibition [5],inhibition [6]
COc1ccc(C2C3=C(CCCC3=O)Nc3nc(SCc4ccccc4)nn32)cc1OC (configuration not stated),101% (inactive),121% (inactive),74.9% (inactive),-21% (inactive),96%,74.9%,-4.46% (inactive),0.36% (inactive)
CCCCOc1ccc(C2C3CN(C(=O)OCC)CC=C3C(C#N)=C(N)C2(C#N)C#N)cc1OC (configuration not stated),62% (inactive),51.2% (inactive),60.5% (inactive),5.07% (inactive),55.4%,60.5%,-5.27% (inactive),2.13% (inactive)
COc1cccc(NC(=O)N2CCCC2C(=O)Nc2ccc3c(c2)OCO3)c1 (configuration not stated),106% (inactive),114% (inactive),96.3% (inactive),16.1% (inactive),80.2%,96.3%,-5.33% (inactive),-4.55% (inactive)
CN(C)C(=O)COc1ccc2cc(-c3ccccc3)c(=O)oc2c1,93% (inactive),98.1% (inactive),90.7% (inactive),-2.2% (inactive),92.9%,90.7%,-7.12% (inactive),-4.18% (inactive)
COc1cc(NS(=O)(=O)c2ccc(N)cc2)ncn1,107% (inactive),75% (inactive),92% (inactive),27% (inactive),65%,92%,-1.56% (inactive),2.5% (inactive)
CCN1CCN(c2nc3c(c(=O)n(C)c(=O)n3C)n2Cc2cccc3ccccc23)CC1,87% (inactive),104% (inactive),87.7% (inactive),3.33% (inactive),84.4%,87.7%,-6.58% (inactive),0.91% (inactive)
COc1ccc(CCN2C(=O)CC(N3CCOCC3)C2=O)cc1 (configuration not stated),88% (inactive),89.4% (inactive),96.2% (inactive),16.3% (inactive),79.9%,96.2%,2.05% (inactive),-7.58% (inactive)
Clc1ccc2c(c1)[C@H]1OCC[C@H]1[C@@H](c1ccco1)N2,104% (inactive),89.6% (inactive),86% (inactive),0.43% (inactive),85.6%,86%,-0.13% (inactive),-5.83% (inactive)
COCCn1nnnc1SCC(=O)N1CCCCC1,63% (inactive),102% (inactive),99.4% (inactive),1.98% (inactive),97.4%,99.4%,-5.34% (inactive),4.18% (inactive)
